Data taken from ChEMBL document CHEMBL1135127, “SAR and species/stereo-selective metabolism of the sorbitol dehydrogenase inhibitor, CP-470,711” (Bioorg Med Chem Lett, 2002).

What was measured:
Sorbitol dehydrogenase [1] = molecular target: T1, Sorbitol dehydrogenase (Rattus norvegicus, UniProt P27867); assay: Inhibition of recombinant rat sorbitol dehydrogenase
T1 sequence (P27867 whole entry): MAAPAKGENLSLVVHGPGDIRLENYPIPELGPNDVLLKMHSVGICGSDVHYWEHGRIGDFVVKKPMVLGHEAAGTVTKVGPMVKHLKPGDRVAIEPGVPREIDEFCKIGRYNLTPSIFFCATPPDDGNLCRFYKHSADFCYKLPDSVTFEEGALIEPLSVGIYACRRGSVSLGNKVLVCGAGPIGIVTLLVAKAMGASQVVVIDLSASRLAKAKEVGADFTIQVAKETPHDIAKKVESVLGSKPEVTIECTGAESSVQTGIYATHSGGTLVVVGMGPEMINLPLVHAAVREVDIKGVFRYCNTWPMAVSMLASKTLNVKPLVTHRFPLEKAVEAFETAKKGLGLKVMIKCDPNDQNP

Rattus norvegicus [2] = assay: In vivo reversal of sciatic nerve fructose accumulation in streptozotocin rat by chronic assay at 1 mg/kg (qd x 5); assay type: functional
Procedure, shortened: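 Reversal design in STZ rats: once-daily dosing began 5 days after STZ. Sciatic nerve fructose was measured and activity expressed as % normalization at 1 mg/kg.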

Sorbitol dehydrogenase [3] = molecular target: T2, Sorbitol dehydrogenase (Homo sapiens, UniProt Q00796); assay: In vitro inhibition against human recombinant sorbitol dehydrogenase
T2 sequence (Q00796 whole entry): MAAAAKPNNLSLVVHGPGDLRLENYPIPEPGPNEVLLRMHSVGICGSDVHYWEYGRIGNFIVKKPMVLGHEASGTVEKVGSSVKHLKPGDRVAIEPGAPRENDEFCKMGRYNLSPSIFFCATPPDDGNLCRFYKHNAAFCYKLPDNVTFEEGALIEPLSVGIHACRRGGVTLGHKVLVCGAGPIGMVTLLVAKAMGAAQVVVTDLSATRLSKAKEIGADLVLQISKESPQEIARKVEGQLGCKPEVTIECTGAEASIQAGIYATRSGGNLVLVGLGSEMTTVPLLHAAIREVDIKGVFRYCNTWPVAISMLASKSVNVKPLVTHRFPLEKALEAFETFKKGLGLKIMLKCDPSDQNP

Rattus norvegicus [4] = assay: In vivo prevention of sciatic nerve fructose accumulation in streptozotocin diabetic rat by acute assay (tid x 4); assay type: functional
Procedure, shortened: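 Streptozotocin-diabetic rats dosed three times daily, starting 4 h after STZ, to prevent sciatic nerve fructose accumulation. Activity is reported as ED90 in mg/kg/d.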

Sorbitol dehydrogenase [5] = molecular target: T1, Sorbitol dehydrogenase; assay: Inhibition of recombinant rat Sorbitol dehydrogenase
Sorbitol dehydrogenase [6] = molecular target: T2, Sorbitol dehydrogenase; assay: In vitro inhibition against human recombinant Sorbitol dehydrogenase

Compound	IC50 (Sorbitol dehydrogenase [1]) [nM]	Reversal (Rattus norvegicus [2]) [%]	IC50 (Sorbitol dehydrogenase [3]) [nM]	ED90 (Rattus norvegicus [4]) [mg/kg/day]	IC50 (Sorbitol dehydrogenase [5]) [nM]	IC50 (Sorbitol dehydrogenase [6]) [nM]
CC(=O)c1nccc(N2C[C@@H](C)N(c3ccnc(C(C)=O)n3)[C@@H](C)C2)n1	227	92	212	0.9		
C[C@H](O)c1nccc(N2C[C@@H](C)N(c3ccnc([C@H](C)O)n3)[C@@H](C)C2)n1		84		0.7	640	831
CC(=O)c1nccc(N2C[C@@H](C)N(c3ccnc([C@@H](C)O)n3)[C@@H](C)C2)n1	18	94	19	0.2		
C[C@H](O)c1nccc(N2C[C@@H](C)N(c3ccnc([C@@H](C)O)n3)[C@@H](C)C2)n1	29	81	33	0.4		
CC(=O)c1nccc(N2[C@H](C)CN(c3ccnc([C@@H](C)O)n3)C[C@@H]2C)n1	5	77	6	0.5		
C[C@H](O)c1nccc(N2[C@H](C)CN(c3ccnc([C@@H](C)O)n3)C[C@@H]2C)n1		81		0.8	27	19
CC(O)c1nccc(N2C[C@@H](C)N(c3ccnc(C(C)O)n3)[C@@H](C)C2)n1 (some centres not stated)		92		0.6	8	28
C[C@@H]1CN(c2ccnc([C@@H](C)O)n2)C[C@H](C)N1c1ccnc([C@@H](C)O)n1	17	90	10	0.2		
